Activity calls are given as the source filed them. The rule behind the calls is not given here.
Key:
[1] = tested on: Echinochloa crus-galli; assay: (§1) Phytotoxicity against Echinochloa crus-galli (barnyard grass) assessed as mortality measured after 3 days at 5 mg/ml by foliar spraying; assay type: functional; conditions: for mortality at 5000 µg/mL: 72 h
Outline: (§2)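 Whole plants sprayed on the foliage with freshly prepared test solution at 5 mg/mL. Spray volume was matched to foliar surface area, roughly 1 to 3 mL per pot. One or two pots were treated per species, depending on foliar area and plant availability.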

[2] = tested on: Convolvulus arvensis; assay: Phytotoxicity against Convolvulus arvensis assessed as mortality measured after 3 days at 5 mg/ml by foliar spraying; assay type: functional; conditions: 72 h; outline: as §2
[3] = tested on: Poa annua; assay: Phytotoxicity against annual bluegrass Poa annua assessed as mortality measured after 3 days at 5 mg/ml by foliar spraying; assay type: functional; conditions: 72 h; outline: as §2
[4] = tested on: Rumex crispus; assay: Phytotoxicity against curly dock Rumex crispus assessed as mortality measured after 3 days at 5 mg/ml by foliar spraying; assay type: functional; conditions: 72 h; outline: as §2
[5] = tested on: Taraxacum officinale; assay: Phytotoxicity against dandelion Taraxacum officinale (dandelion) assessed as mortality measured after 3 days at 5 mg/ml by foliar spraying; assay type: functional; conditions: 72 h; outline: as §2
[6] = tested on: Echinochloa crus-galli; assay: as §1; assay type: functional; conditions: 72 h; outline: as §2
[7] = tested on: Amaranthus retroflexus; assay: Phytotoxicity against Amaranthus retroflexus assessed as mortality measured after 3 days at 5 mg/ml by foliar spraying; assay type: functional; conditions: 72 h; outline: as §2
[8] = tested on: Leptochloa; assay: Phytotoxicity against Leptochloa fascicularis (sprangletop) assessed as mortality measured after 3 days at 5 mg/ml by foliar spraying; assay type: functional; conditions: 72 h; outline: as §2
[9] = tested on: Digitaria sanguinalis; assay: Phytotoxicity against Digitaria sanguinalis (hairy crabgrass) assessed as mortality measured after 3 days at 5 mg/ml by foliar spraying; assay type: functional; conditions: 72 h; outline: as §2
[10] = tested on: Solanum nigrum; assay: Phytotoxicity against Solanum nigrum (black nightshade) assessed as mortality measured after 3 days at 5 mg/ml by foliar spraying; assay type: functional; conditions: 72 h; outline: as §2
[11] = tested on: Cyperus difformis; assay: Phytotoxicity against sedge Cyperus difformis assessed as mortality measured after 3 days at 5 mg/ml by foliar spraying; assay type: functional; conditions: 72 h; outline: as §2
[12] = tested on: Chenopodium album; assay: Phytotoxicity against Chenopodium album assessed as mortality measured after 3 days at 5 mg/ml by foliar spraying; assay type: functional; conditions: 72 h; outline: as §2
[13] = tested on: Mutarda arvensis; assay: Phytotoxicity against wild mustard Sinapis arvensis assessed as mortality measured after 3 days at 5 mg/ml by foliar spraying; assay type: functional; conditions: 72 h; outline: as §2
[14] = tested on: Oryza sativa; assay: Herbicidal activity against Oryza sativa (rice) (M-104) Oryza sativa L assessed as mortality measured after 3 days at 5 mg/ml by foliar spraying; assay type: organism-based; conditions: in vivo, other, 72 h; outline: as §2
[15] = tested on: Erigeron canadensis; assay: Phytotoxicity against Conyza canadensis (horseweed)assessed as mortality measured after 3 days at 5 mg/ml by foliar spraying; assay type: functional; conditions: 72 h; outline: as §2

SMILES | mortality at 5000 µg/mL [1] | other results
NC1CCCC1 | – | mortality [1]: inactive
CCCCC/C=C\C=C\C(=O)N1CCCCC1 [(2E,4Z-DECADIENOYL)PIPERIDINE] | 80% | –
O=C(/C=C/c1ccccc1)NC1CCCC1 | < 20% | –
CCCCCCCCCC(=O)NC1CCCC1 [N-CYCLOPENTYLDECANAMIDE] | < 20% | –
O=C(/C=C/c1ccccc1)N1CCCC1 | 80% | –
CCCCCCC/C=C/C(=O)O [2E-DECENOIC ACID] | 80% | –
CCCCCCC/C=C/C(=O)NC1CCCC1 | < 20% | –
CCCCCCCCCC(=O)N1CCCCCC1 [N-(DECANOYL)HEXAMETHYLENEIMINE] | 80% | –
CCCCCCCCCC(=O)N1CCCCC1 [N-(DECANOYL)PIPERIDINE] | 80% | –
CCCCC/C=C/C=C/C(=O)N1CCCC1 [SARMENTINE] | 80% | mortality at 5000 µg/mL [2]: 80%; mortality at 5000 µg/mL [3]: 80%; mortality at 5000 µg/mL [4]: 80%; mortality at 5000 µg/mL [5]: 80%; mortality at 5000 µg/mL [6]: 80%; mortality at 5000 µg/mL [7]: 80%; mortality at 5000 µg/mL [8]: 80%; mortality at 5000 µg/mL [9]: 80%; mortality at 5000 µg/mL [10]: 80%; mortality at 5000 µg/mL [11]: 20%; mortality at 5000 µg/mL [12]: 80%; mortality at 5000 µg/mL [13]: 80%; mortality [14]: Not Active; mortality at 5000 µg/mL [15]: < 20%
C1CCNCC1 | – | mortality [1]: inactive
CCCCCCC/C=C/C(=O)N1CCCCCC1 | 80% | –
O=C(O)/C=C/c1ccccc1 [CINNAMIC ACID] | 60% | –
O=C(/C=C/c1ccccc1)N1CCCCCC1 | < 20% | –
CCCCC/C=C\C=C\C(=O)NC1CCCC1 | < 20% | –
CCCCCCCCCC(=O)O [DECANOIC ACID] | 80% | –
CCCCC/C=C\C=C\C(=O)OCC | < 20% | –
C1CCNC1 | – | mortality [1]: inactive
C1CCCNCC1 | – | mortality [1]: inactive
CCCCCCCCCC(=O)N1CCCC1 [N-(DECANOYL)PYRROLIDINE] | 80% | –
CCCCCCC/C=C/C(=O)N1CCCC1 | 80% | –
CCCCC/C=C\C=C\C(=O)N1CCCC1 [(2E,4Z-DECADIENOYL)PYRROLIDINE] | 80% | –
O=C(/C=C/c1ccccc1)N1CCCCC1 | 40% | –
CCCCCCC/C=C/C(=O)N1CCCCC1 | 80% | –
CCCCC/C=C\C=C\C(=O)N1CCCCCC1 [(2E,4Z-DECADIENOYL)HEXAMETHLENEIMINE] | 80% | –

From ChEMBL document CHEMBL3045604, “Phytotoxicity of sarmentine isolated from long pepper (Piper longum) fruit” (J Agric Food Chem, 2010)
